Experimental data as given in ChEMBL document CHEMBL1212759, “Antifungal activity of colistin against mucorales species in vitro and in a murine model of Rhizopus oryzae pulmonary infection” (Antimicrob Agents Chemother, 2010).
Calls of active or inactive are those of the source. The calls are words filed in the database; no cut-off is given here.

How the values were obtained:
[1] = test system: Rhizopus arrhizus; assay: Antimicrobial activity against Rhizopus oryzae assessed as reduction in hyphal viability at 8 ug/ml after 24 hrs by XTT assay; format: functional, organism-based
In short: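 R. oryzae mycelia were shaken at 37°C in RPMI 1640 with colistin, amphotericin B or both; drug-free RPMI served as control. At 0, 2, 6 and 24 h, pellets received XTT (1 mg) plus menadione (0.17 mg) in 1 ml PBS for 1 h at 37°C, then OD405 was read. Viability is drug OD405 divided by control OD405; at least three experiments.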

[2] = test system: Cunninghamella bertholletiae; assay: Antimicrobial activity against Cunninghamella bertholletiae isolate 5633 after 24 hrs in yeast nitrogen base complete medium by broth microdilution method; format: functional, organism-based
In short: (§1)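 Broth microdilution in YNB complete medium with colistin at 128 to 0.12 μg/ml. Freshly collected spores were inoculated at 0.5 × 10^4 to 4 × 10^4 cells/ml and incubated 24 h at 37°C. MIC was read visually as the lowest concentration with complete (100%) growth inhibition.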

[3] = test system: Cunninghamella bertholletiae; assay: Antimicrobial activity against Cunninghamella bertholletiae isolate 6733 after 24 hrs in yeast nitrogen base complete medium by broth microdilution method; format: functional, organism-based; in short: as §1
[4] = test system: Rhizopus microsporus; assay: Antimicrobial activity against Rhizopus microsporus isolate 6164 after 24 hrs in RMPI 1640 medium by broth microdilution method; format: functional
In short: (§2)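 Colistin was serially diluted from 64 to 0.06 μg/ml in RPMI 1640 with glucamine and without bicarbonate. Fresh spores from 48–72 h YAG plates were added at 0.5 × 10^4 to 4 × 10^4 cells/ml. Plates were incubated 24 h at 37°C. MIC was read visually as the lowest concentration giving 100% growth inhibition.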

[5] = test system: Rhizopus arrhizus; assay: Antimicrobial activity against Rhizopus oryzae isolate 5496 after 24 hrs in yeast nitrogen base complete medium by broth microdilution method; format: functional, organism-based; in short: as §1
[6] = test system: Rhizopus arrhizus; assay: Antimicrobial activity against Rhizopus oryzae isolate 5879 after 24 hrs in yeast nitrogen base complete medium by broth microdilution method; format: functional, organism-based
In short: (§3)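 Microdilution was done in yeast nitrogen base complete medium, with colistin serially diluted 128 to 0.12 μg/ml. Spores were harvested from YAG plates (48–72 h, 37°C), washed, filtered and counted, then added at 0.5 × 10^4 to 4 × 10^4 cells/ml. After 24 h at 37°C, MIC was taken visually as the lowest concentration with complete growth inhibition.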

[7] = test system: Rhizopus arrhizus; assay: Antimicrobial activity against Rhizopus oryzae assessed as vacuolar and plasma membrane damage at 32 ug/ml by FM4-64 staining; format: functional, organism-based
In short: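 Germlings at 5 × 10^6/ml were loaded with 5 μM FM4-64 in RPMI 1640 for 30 min at 30°C in the dark. After washing in PBS, they were exposed to colistin at the MIC and MFC, or drug-free RPMI, for 60 min at 37°C. Membranes were viewed by fluorescence microscopy with a rhodamine filter.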

[8] = test system: Rhizopus; assay: Antimicrobial activity against […] isolate 6254 after 24 hrs in yeast nitrogen base complete medium by broth microdilution method; format: functional, organism-based; in short: as §1
[9] = test system: Mucor circinelloides; assay: Antimicrobial activity against Mucor circinelloides isolate 4480 after 24 hrs in yeast nitrogen base complete medium by broth microdilution method; format: functional, organism-based; in short: as §1
[10] = test system: Mucor circinelloides; assay: Antimicrobial activity against Mucor circinelloides isolate 5904 after 24 hrs in yeast nitrogen base complete medium by broth microdilution method; format: functional, organism-based; in short: as §1
[11] = test system: Mucor circinelloides; assay: Antimicrobial activity against Mucor circinelloides isolate 4818 after 24 hrs in RMPI 1640 medium by broth microdilution method; format: functional, organism-based; in short: as §2
[12] = test system: Cunninghamella bertholletiae; assay: Antimicrobial activity against Cunninghamella bertholletiae isolate 6694 after 24 hrs in yeast nitrogen base complete medium by broth microdilution method; format: functional, organism-based; in short: as §1
[13] = test system: Rhizopus arrhizus; assay: Antimicrobial activity against Rhizopus oryzae isolate 4549 after 24 hrs in yeast nitrogen base complete medium by broth microdilution method; format: functional, organism-based; in short: as §1
[14] = test system: Rhizopus arrhizus; assay: Antimicrobial activity against Rhizopus oryzae isolate 4549 after 24 hrs in RMPI 1640 medium by broth microdilution method; format: functional, organism-based; in short: as §2
[15] = test system: Rhizopus arrhizus; assay: Antimicrobial activity against Rhizopus oryzae assessed as plasma membrane disruption-related ATP release at 8 ug/ml after 5 mins by Cell Titer-Glo luminescent assay; format: functional, organism-based
In short: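 Spores at 10^7 cells/ml in RPMI 1640 were germinated about 6 h at 37°C. Germlings were resuspended in RPMI with colistin at 8 or 32 μg/ml, or drug-free, and shaken at 37°C. Supernatants taken at 5, 30, 60 and 90 min were assayed for released ATP by CellTiter-Glo luminescence.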

[16] = test system: Rhizopus homothallicus; assay: Antimicrobial activity against Rhizopus homothallicus isolate 5910 after 24 hrs in yeast nitrogen base complete medium by broth microdilution method; format: functional; in short: as §1
[17] = test system: Rhizopus arrhizus; assay: Antimicrobial activity against Rhizopus oryzae isolate 4153 after 24 hrs in RMPI 1640 medium by broth microdilution method; format: functional, organism-based; in short: as §2
[18] = test system: Rhizopus arrhizus; assay: Antimicrobial activity against Rhizopus oryzae isolate 6093 after 24 hrs in RMPI 1640 medium by broth microdilution method; format: functional, organism-based
In short: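 Broth microdilution in RPMI 1640 with […], without bicarbonate. Colistin was serially diluted 64 to 0.06 μg/ml. Spores came from YAG plates grown 48–72 h at 37°C, were filtered and counted, and were inoculated at 0.5 × 10^4 to 4 × 10^4 cells/ml. Plates were incubated 24 h at 37°C. MIC was read visually as the lowest concentration giving 100% growth inhibition.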

[19] = test system: Mucor circinelloides; assay: Antimicrobial activity against Mucor circinelloides isolate 4480 after 24 hrs in RMPI 1640 medium by broth microdilution method; format: functional, organism-based; in short: as §2
[20] = test system: Mucor circinelloides; assay: Ratio of MFC to MIC for Mucor circinelloides isolate 4480 after 24 hrs in RMPI 1640 medium by broth microdilution method; format: functional, organism-based
In short: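 RPMI 1640 microdilution with colistin at 64 to 0.06 μg/ml and spores at 0.5 × 10^4 to 4 × 10^4 cells/ml, incubated 24 h at 37°C. MIC was read visually as 100% inhibition. For MFC, 20 μl from clear wells and from the last growth well were subcultured onto YAG. MFC was the lowest concentration giving fewer than three colonies at 24 h (≥99.9% killing). The line reports the MFC/MIC ratio.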

[21] = test system: Rhizopus arrhizus; assay: Antimicrobial activity against Rhizopus oryzae isolate 6093 after 24 hrs in yeast nitrogen base complete medium by broth microdilution method; format: functional, organism-based; in short: as §3
[22] = test system: Rhizopus arrhizus; assay: Fungicidal activity against Rhizopus oryzae 5799 after 6 hrs by DiBAC staining; format: functional, organism-based
In short: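 Spores were grown to mycelia in RPMI 1640 plus 0.15% Junlon, shaken 18 h at 37°C. Mycelia were pelleted and exposed 6 h at 37°C with shaking to colistin (two levels), amphotericin B 2 μg/ml, or drug-free medium. They were washed in MOPS pH 7, stained with DiBAC 2 μg/ml for 1 h in the dark at ambient temperature, and imaged by fluorescence microscopy with an FITC filter.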

[23] = test system: Cunninghamella bertholletiae; assay: Antimicrobial activity against Cunninghamella bertholletiae isolate 5633 after 24 hrs in RMPI 1640 medium by broth microdilution method; format: functional, organism-based; in short: as §2

COLISTIN
inhibition [1]: inactive | MFC [2]: > 128 µg/mL | MIC [2]: 128 µg/mL | MFC [3]: > 128 µg/mL | MIC [3]: 128 µg/mL | MFC [4]: 64 µg/mL | MIC [4]: 32 µg/mL | MFC [5]: > 128 µg/mL | MIC [5]: 128 µg/mL | MFC [6]: > 128 µg/mL | MIC [6]: 128 µg/mL | Activity [7]: Active | MFC [8]: > 128 µg/mL | MIC [8]: 128 µg/mL | MFC [9]: > 128 µg/mL | MIC [9]: 128 µg/mL | MFC [10]: > 128 µg/mL | MIC [10]: 128 µg/mL | MFC [11]: 32 µg/mL | MIC [11]: 32 µg/mL | MFC [12]: > 128 µg/mL | MIC [12]: 128 µg/mL | MFC [13]: > 128 µg/mL | MIC [13]: 128 µg/mL | MFC [14]: 64 µg/mL | MIC [14]: 32 µg/mL | Activity [15]: Active | MFC [16]: > 128 µg/mL | MIC [16]: 128 µg/mL | MFC [17]: 64 µg/mL | MIC [17]: 16 µg/mL | MFC [18]: 32 µg/mL | MIC [18]: 16 µg/mL | MFC [19]: 32 µg/mL | MIC [19]: 16 µg/mL | Ratio [20]: 2 | MFC [21]: > 128 µg/mL | MIC [21]: 128 µg/mL | Activity [22]: Dose-dependent effect | MFC [23]: 64 µg/mL | MIC [23]: 16 µg/mL
